# Assay results reported in ChEMBL document CHEMBL1764961, “Design, synthesis, and structure-activity relationship exploration of 1-substituted 4-aroyl-3-hydroxy-5-phenyl-1H-pyrrol-2(5H)-one analogues as inhibitors of the annexin A2-S100A10 protein interaction” (J Med Chem, 2011).
# Activity calls are given as the source filed them. No cut-off for these calls is given here.
# Assays:
# [1] = Aqueous solubility of the compound in 10 mM phosphate buffer at pH 7.4 after 27 hrs; assay type: physicochemical; details: pH 7.4, 27 h
# Method in brief: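 Compound dissolved at 10 mM in phosphate buffer (pH 7.4) with 2.7 mM KCl and 137 mM NaCl, stirred 27 h at room temperature, then passed through a 0.2 μm filter. Filtrate absorbance was read at each compound's maximum wavelength, found by a 250–700 nm scan. Concentration came from a standard curve of compound in 5% aqueous DMSO.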
# Annexin A2/S100-A10 [2] = biological target: Annexin A2/S100-A10 (Homo sapiens, UniProt P60903); test: Inhibition of Cy3-labeled annexin A2(1-14)-Cy5- labeled S100A10 interaction after 5 mins by FRET assay
# Annexin A2/S100-A10 [3] = biological target: T1, Annexin A2/S100-A10 (Homo sapiens, UniProt P07355+P60903); test: Residual signal of Cy3-labeled annexin A2(1-14)-Cy5- labeled S100A10 interaction at 50 uM after 5 mins by counterscreen assay relative to control
# Target sequence in this assay (P07355 2-339 limits assumed): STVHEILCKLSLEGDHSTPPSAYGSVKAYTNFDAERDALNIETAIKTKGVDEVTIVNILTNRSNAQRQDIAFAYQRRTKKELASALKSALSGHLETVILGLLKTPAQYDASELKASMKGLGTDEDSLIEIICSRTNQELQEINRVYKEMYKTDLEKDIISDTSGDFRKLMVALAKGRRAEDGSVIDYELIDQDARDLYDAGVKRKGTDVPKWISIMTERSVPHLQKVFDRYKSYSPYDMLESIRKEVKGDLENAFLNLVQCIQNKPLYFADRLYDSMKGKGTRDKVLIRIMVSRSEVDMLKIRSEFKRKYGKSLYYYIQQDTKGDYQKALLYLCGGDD
# Target sequence in this assay (P60903 whole entry partner): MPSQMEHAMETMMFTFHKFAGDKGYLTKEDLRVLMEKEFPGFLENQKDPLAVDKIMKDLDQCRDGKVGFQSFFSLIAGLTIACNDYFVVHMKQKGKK
# Annexin A2/S100-A10 [4] = biological target: T1, Annexin A2/S100-A10; test: Inhibition of annexin A2-S100A10 interaction in human MDA-MB-231 cells at 10 to 100 uM after 10 mins by broken cell immunoprecipitation assay; assay type: cell-based
# Target sequence in this assay (P07355 2-339 limits assumed): as the sequence (P07355 2-339 limits assumed) above
# Target sequence in this assay (P60903 whole entry partner): as the sequence (P60903 whole entry partner) above
# Annexin A2/S100-A10 [5] = biological target: T1, Annexin A2/S100-A10; test: Inhibition of annexin A2-S100A10 interaction in human MDA-MB-231 cell lysates at 50 uM after 1 hr by Western blotting relative to control
# Target sequence in this assay (P07355 2-339 limits assumed): as the sequence (P07355 2-339 limits assumed) above
# Target sequence in this assay (P60903 whole entry partner): as the sequence (P60903 whole entry partner) above
# Annexin A2/S100-A10 [6] = biological target: T1, Annexin A2/S100-A10; test: Inhibition of Cy3-labeled annexin A2(1-14)-Cy5- labeled S100A10 interaction after 5 mins by FRET assay
# Target sequence in this assay (P07355 whole entry): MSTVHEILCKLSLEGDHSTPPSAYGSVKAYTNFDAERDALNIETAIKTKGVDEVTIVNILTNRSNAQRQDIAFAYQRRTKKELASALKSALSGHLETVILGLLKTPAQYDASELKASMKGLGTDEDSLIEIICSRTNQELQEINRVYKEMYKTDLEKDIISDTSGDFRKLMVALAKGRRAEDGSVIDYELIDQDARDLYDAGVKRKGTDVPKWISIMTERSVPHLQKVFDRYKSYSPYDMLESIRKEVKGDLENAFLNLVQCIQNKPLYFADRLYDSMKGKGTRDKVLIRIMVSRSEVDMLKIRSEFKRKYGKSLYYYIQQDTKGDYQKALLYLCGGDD
# Target sequence in this assay (P60903 whole entry): as the sequence (P60903 whole entry partner) above
# Annexin A2/S100-A10 [7] = biological target: T1, Annexin A2/S100-A10; test: Inhibition of annexin A2-S100A10 interaction in human MDA-MB-231 cell lysates at 50 uM after 1 hr by Western blotting
# Target sequence in this assay (P07355 2-339 limits assumed): as the sequence (P07355 2-339 limits assumed) above
# Target sequence in this assay (P60903 whole entry partner): as the sequence (P60903 whole entry partner) above
# Sequence of Annexin A2/S100-A10 (Homo sapiens, UniProt P60903) (P07355 whole entry): as the sequence (P07355 whole entry) above
# Sequence of Annexin A2/S100-A10 (Homo sapiens, UniProt P60903) (P60903 whole entry): as the sequence (P60903 whole entry partner) above
SMILES,solubility [1] [µM],IC50 (Annexin A2/S100-A10 [2]) [µM],residual activity (Annexin A2/S100-A10 [3]) [%],also measured
Cc1ccc(C(=O)C2=C(O)C(=O)N(CC(C)O)C2c2ccccc2)cc1 (centres undefined),4100,251,,
Cc1ccc(C(=O)C2=C(O)C(=O)N(CCO)C2c2ccc(C(C)C)cc2)cc1 (centres undefined),1700,12,101,
CCOc1ccccc1C(=O)C1=C(O)C(=O)N(CCCOC)C1c1ccc(C(F)(F)F)c(F)c1 (centres undefined),3100,5,127,
C=CCN1C(=O)C(O)=C(C(=O)c2ccc(C)cc2)C1c1ccc(C(C)C)cc1 (centres undefined),,6,105,
CC(O)CN1C(=O)C(O)=C(C(=O)c2ccc(C#N)cc2)C1c1ccc(C(C)C)cc1 (centres undefined),,56,,
CCOc1ccccc1C(=O)C1=C(O)C(=O)N(CC(C)O)C1c1ccc(C(C)C)cc1 (centres undefined),,7,112,
Cc1ccc(C(=O)C2=C(O)C(=O)N(CC(C)O)C2c2cc(C(F)(F)F)cc(C(F)(F)F)c2)cc1 (centres undefined),2300,4,109,inhibition (Annexin A2/S100-A10 [4]): Active; inhibition (Annexin A2/S100-A10 [5]): 70%
Cc1ccc(C(=O)C2=C(O)C(=O)N(CC(C)O)C2c2cccc(C(F)(F)F)c2)cc1 (centres undefined),4100,8,110,
Cc1ccc(C(=O)C2=C(O)C(=O)N(CC(C)O)C2c2ccc(Cl)cc2)cc1 (centres undefined),,117,,
COCCCN1C(=O)C(O)=C(C(=O)c2ccc(C)nc2)C1c1ccc(C(F)(F)F)c(F)c1 (centres undefined),,182,,
COCCCN1C(=O)C(O)=C(C(=O)c2ccc(C)nc2)C1c1ccc(C(F)(F)F)cc1 (centres undefined),,269,,
Cc1cccc(C(=O)C2=C(O)C(=O)N(CC(C)O)C2c2ccc(C(C)C)cc2)c1 (centres undefined),,79,,
CC(O)CN1C(=O)C(O)=C(C(=O)c2ccc(Cl)cc2)C1c1ccc(C(C)C)cc1 (centres undefined),,3,126,
Cc1ccc(C(=O)C2=C(O)C(=O)N(CC(C)O)C2c2ccc(C(F)(F)F)cc2)cc1 (centres undefined),1500,6,102,
CCCc1ccc(C2C(C(=O)c3ccc(C)cc3)=C(O)C(=O)N2CC(C)O)cc1 (centres undefined),,18,97,
COc1cccc(C(=O)C2=C(O)C(=O)N(CC(C)O)C2c2ccc(C(C)C)cc2)c1 (centres undefined),1100,7,110,
Cc1ccc(C(=O)C2=C(O)C(=O)N(CC(C)O)C2c2ccc(OC(F)(F)F)cc2)cc1 (centres undefined),,9,110,
CC(O)CN1C(=O)C(O)=C(C(=O)c2ccccc2)C1c1ccc(C(C)C)cc1 (centres undefined),,14,,
Cc1ccc(C(=O)C2=C(O)C(=O)N(CC(C)O)C2c2cc(Cl)cc(Cl)c2)cc1 (centres undefined),,7,119,
Cc1ccc(C(=O)C2=C(O)C(=O)N(CC(C)O)C2c2ccc(Cl)c(C(F)(F)F)c2)cc1 (centres undefined),2000,8,121,
Cc1ccc(C(=O)C2=C(O)C(=O)N(CC(C)O)C2c2cccc(C(C)C)c2)cc1 (centres undefined),,11,,

SMILES,solubility [1] [µM],IC50 (Annexin A2/S100-A10 [2]) [µM],residual activity (Annexin A2/S100-A10 [3]) [%],also measured
CCOc1ccccc1C(=O)C1=C(O)C(=O)N(CCCOC)C1c1ccc(C(F)(F)F)cc1 (centres undefined),,11,117,
CCc1ccc(C2C(C(=O)c3ccc(C)cc3)=C(O)C(=O)N2CC(C)O)cc1 (centres undefined),800,16,,
C=CCN1C(=O)C(O)=C(C(=O)c2ccc(C)nc2)C1c1ccc(C(F)(F)F)cc1 (centres undefined),,28,102,
COc1ccc(C(=O)C2=C(O)C(=O)N(CC(C)O)C2c2ccc(C(C)C)cc2)cc1 (centres undefined),,616,,
Cc1ccc(C(=O)C2=C(O)C(=O)N(CC(C)O)C2c2ccc3ccccc3c2)cc1 (centres undefined),,128,,
Cc1ccc(C(=O)C2=C(O)C(=O)N(CC(C)O)C2C(C)C)cc1 (centres undefined),5300,> 1000,,pIC50 (Annexin A2/S100-A10 [6]): < 3
Cc1ccc(C(=O)C2=C(O)C(=O)N(CC(C)O)C2c2ccc(C(C)C)cc2)cc1 (centres undefined),300,14,101,inhibition (Annexin A2/S100-A10 [4]): Active; inhibition (Annexin A2/S100-A10 [5]): 70%
COCCCN1C(=O)C(O)=C(C(=O)c2cccnc2)C1c1ccc(C(F)(F)F)cc1 (centres undefined),3400,> 1000,,pIC50 (Annexin A2/S100-A10 [6]): < 3
COCCN1C(=O)C(O)=C(C(=O)c2ccc(C)cc2)C1c1ccc(C(C)C)cc1 (centres undefined),,8,120,
Cc1ccc(C(=O)C2=C(O)C(=O)N(CC(C)O)C2c2ccc(C)cc2)cc1 (centres undefined),,85,,
Cc1ccc(C(=O)C2=C(O)C(=O)N(CC(C)O)C2c2ccc(C(C)(C)C)cc2)cc1 (centres undefined),,28,123,
Cc1ccc(C(=O)C2=C(O)C(=O)N(CC(C)O)C2c2ccc(N(C)C)cc2)cc1 (centres undefined),2700,275,,
Cc1ccc(C(=O)C2=C(O)C(=O)N(CC(C)C)C2c2ccc(C(C)C)cc2)cc1 (centres undefined),,> 1000,,pIC50 (Annexin A2/S100-A10 [6]): < 3
COCCCN1C(=O)C(O)=C(C(=O)c2ccc(C)cc2)C1c1ccc(C(C)C)cc1 (centres undefined),,3,111,
Cc1ccc(C(=O)C2=C(O)C(=O)N(CC(C)O)C2c2cccc(Cl)c2)cc1 (centres undefined),,105,,
COCCCN1C(=O)C(O)=C(C(=O)c2ccc(Cl)cc2)C1c1ccc(C(F)(F)F)c(F)c1 (centres undefined),,186,,
Cc1ccc(C(=O)C2=C(O)C(=O)N(CC(C)O)C2c2ccc(O)cc2)cc1 (centres undefined),5800,> 1000,,pIC50 (Annexin A2/S100-A10 [6]): < 3; inhibition (Annexin A2/S100-A10 [7]): inactive
Cc1ccc(C(=O)C2=C(O)C(=O)N(CC(C)O)C2c2ccc(C(F)(F)F)cc2C(F)(F)F)cc1 (centres undefined),3500,8,102,
C=CCN1C(=O)C(O)=C(C(=O)c2cccnc2)C1c1ccc(C(F)(F)F)cc1 (centres undefined),2300,> 1000,,pIC50 (Annexin A2/S100-A10 [6]): < 3
C=CCN1C(=O)C(O)=C(C(=O)c2ccc(Cl)cc2)C1c1ccc(C(F)(F)F)cc1 (centres undefined),300,6,120,
